# Measured values as given in PMC7415516 (Clinical genitourinary cancer, 2020).
# Like-named read-outs stand apart in the source and are kept apart here.
# Assays:
# [1] = Pharmacokinetic analysis, plasma concentrations by LC-MS/MS, noncompartmental; format: in vivo, human; details: for half-life / Cmax / Tmax / Vd/F: male, human, plasma; for Vd/F: Vz/F
# [2] = tested on: patients with CRPC; details: cited from earlier work; for PSA response rate: treatment naïve patients, daily cumulative doses of 600 mg or greater
# [3] = tested on: enzalutamide-resistant cell lines (e.g. C4–2, C4–2B, MR49C, MR49F); details: established enzalutamide-resistant cell lines; cited from earlier work
# [4] = tested on: CYP17 lyase; details: cited from earlier work
# [5] = tested on: patients with mCRPC previously treated with enzalutamide; assay: Phase 2 open label study: PSA response, time to progression, overall survival; format: in vivo, human
# Outline: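 Open-label trial in men aged 18 or older with progressive mCRPC after more than three 28-day enzalutamide cycles, split into pre- and post-docetaxel cohorts. Oral dosing without routine steroids: 150 mg twice daily titrated to 450 mg twice daily, later amended to 750 mg, then 600 mg, once daily. PSA response was a ≥50% drop from baseline at 12 weeks (PCWG2). Radiographic progression by modified RECIST 1.1. Kaplan-Meier time to progression and overall survival.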
# [6] = tested on: patients with CRPC; details: phase 1 study, once daily dosing; cited from earlier work
# [7] = tested on: patients with mCRPC previously treated with enzalutamide; assay: Toxicity evaluation, adverse events graded by CTCAE version 4.0; format: in vivo, human
# Outline: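 Adverse events in enrolled mCRPC patients were graded per NCI CTCAE v4.0 during oral dosing: twice-daily titration to 450 mg, later 750 mg or 600 mg once daily. A related Grade 3 event held treatment until recovery to Grade 1 or baseline. Investigator-discretion reductions were allowed for low-grade events. Drug was stopped for Grade 4 events, a delay over 6 weeks, or more than 2 reductions.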
# [8] = tested on: CRPC cell lines MR49F, MDA-PCA-133, LNCaP; details: MDA-PCA-133, LNCaP (AR F876L, H874Y, T877A); cited from earlier work
# [9] = tested on: patients with mCRPC; details: sequence of ENZ followed by AA, cited from earlier work
# [10] = 600 mg oral, C1D1 (n=4), first dose
# [11] = 600 mg oral, C2D1 (n=4), steady-state
# [12] = 750 mg oral, C1D1 (n=3), first dose
# [13] = 750 mg oral, C2D2 (n=l), steady-state
# [14] = po, 600 mg, 600 mg oral, C1D1 (n=4), first dose
# [15] = po, 600 mg, 600 mg oral, C2D1 (n=4), steady-state
# [16] = po, 750 mg, 750 mg oral, C1D1 (n=3), first dose
# [17] = po, 750 mg, 750 mg oral, C2D2 (n=l), steady-state
# [18] = N = 17, attribution at least possible
smiles,measurement,setting,value
CC(C)[C@](O)(c1ccc2cc(OC(F)F)c(OC(F)F)cc2c1)c1c[nH]nn1 [Seviteronel],AUC/D (dose-normalized),[1]; [10],55.1 ± 7.21 mg·h/L/mg
same,Cmax/D (dose-normalized),[1]; [10],6.77 ± 3.20 mg/L/mg
same,CL/F,"[1]; 600 mg oral, C1D1 (n=4), first dose, Dose/AUCinf",18.4 ± 2.50 L/h
same,AUC/D (dose-normalized),[1]; [11],92.3 ± 9.94 mg·h/L/mg
same,Cmax/D (dose-normalized),[1]; [11],7.76 ± 1.93 mg/L/mg
same,CL/F,"[1]; 600 mg oral, C2D1 (n=4), steady-state, Dose/AUCtau",10.9 ± 1.32 L/h
same,AUC/D (dose-normalized),[1]; [12],58.9 ± 2.87 mg·h/L/mg
same,Cmax/D (dose-normalized),[1]; [12],6.82 ± 2.54 mg/L/mg
same,CL/F,"[1]; 750 mg oral, C1D1 (n=3), first dose, Dose/AUCinf",17.0 ± 0.84 L/h
same,AUC/D (dose-normalized),[1]; [13],84.6 mg·h/L/mg
same,Cmax/D (dose-normalized),[1]; [13],7.53 mg/L/mg
same,CL/F,"[1]; 750 mg oral, C2D2 (n=l), steady-state, Dose/AUCtau",11.8 L/h
same,increase of dose-normalized steady-state AUCτ over first dose AUCINF,"[1]; 6 patients, p=0.001",61%
same,"dose-normalized CMAX, mean",[1]; Cycle 1,6.79 µg/L/mg
same,dose-normalized first dose AUCINF,[1]; first dose,56.7 µg·h/L/mg
same,half-life,"[1]; oral, mean first dose half-life, 48-hr sampling window, range 7.9 – 23.5 hr",13.9 h
same,Cmax,[1]; [14],4070 ± 1920 ng/mL
same,Cmax,[1]; [15],4660 ± 1160 ng/mL
same,half-life,"[1]; po, 600 mg, T1/2, 600 mg oral, C1D1 (n=4), first dose",16.4 ± 4.78 h
same,half-life,"[1]; po, 600 mg, T1/2, 600 mg oral, C2D1 (n=4), steady-state",14.8 ± 5.94 h
same,Tmax,[1]; [14],2 h
same,Tmax,[1]; [15],5 ± 2.58 h
same,Vd/F,[1]; [14],438 ± 146 L
same,Vd/F,[1]; [15],229 ± 77.7 L
same,Cmax,[1]; [16],5110 ± 1900 ng/mL
same,Cmax,[1]; [17],5650 ng/mL
same,half-life,"[1]; po, 750 mg, T1/2, 750 mg oral, C1D1 (n=3), first dose",10.5 ± 4.35 h
same,half-life,"[1]; po, 750 mg, T1/2, 750 mg oral, C2D2 (n=l), steady-state",18.3 h
same,Tmax,[1]; [16],2 ± 1.7 h
same,Tmax,[1]; [17],2 h
same,Vd/F,[1]; [16],260 ± 121 L
same,Vd/F,[1]; [17],312 L
same,time to reach 97% steady-state,[1]; once daily dosing,69.5 h
same,expected accumulation above first-dose,[1]; once daily dosing until steady-state,43%
same,increase of steady-state dose-normalized CMAX over Cycle 1,[1]; p=0.44,20%
same,start of apparent monophasic elimination post dose,[1]; single oral dose 600mg or 750mg with food,2 to 4 h
same,"dose-normalized CMAX, mean",[1]; steady-state,8.16 µg/L/mg
same,dose-normalized steady-state AUCτ,[1]; steady-state,91.3 µg·h/L/mg
same,PSA declines of 50% or greater,"[2]; 450 mg twice daily, patients who had previously received ENZ",2 of 7
same,response rate,"[2]; pre-treated patients, Phase I study once daily dosing",0%
same,PSA response rate,[2]; once daily dosing (N=9),33%
same,PSA response rate,[2]; twice daily dosing (N=26),11%
same,potency compared with AA,[3],more potent than AA
same,selectivity towards the CYP17 lyase over hydroxylase,[4],approximately 10 fold
same,rate of significant PSA response (≥ 50% decrease in baseline serum PSA),"[5]; all 17 patients, after 12 weeks of seviteronel, PCWG2 criteria",6%
same,patients having documented PSA progression per PCWG2,[5]; of 17 patients,8 patients
same,minimal decline in PSA,"[5]; one patient, pre-chemotherapy cohort, 750 mg once daily reduced to 450 mg once daily, after 11 weeks",15%
same,patients experiencing fatigue,[6],71%
same,patients with blurry vision,[6],33%
same,patients with dizziness,[6],52%
same,"Blurred Vision, All Grades (Gr 1–3)",[7]; [18],4 (24) No. Patients (%)
same,"Blurred Vision, Grade 1",[7]; [18],3 (18) No. Patients (%)
same,"Blurred Vision, Grade 2",[7]; [18],1 (6) No. Patients (%)
same,"Blurred Vision, Grade 3",[7]; [18],0 (0) No. Patients (%)
same,"Concentration Impairment, All Grades (Gr 1–3)",[7]; [18],14 (82) No. Patients (%)
same,"Concentration Impairment, Grade 1",[7]; [18],9 (53) No. Patients (%)
same,"Concentration Impairment, Grade 2",[7]; [18],4 (24) No. Patients (%)
same,"Concentration Impairment, Grade 3",[7]; [18],1 (6) No. Patients (%)
same,"Dizziness, All Grades (Gr 1–3)",[7]; [18],6 (35) No. Patients (%)
same,"Dizziness, Grade 1",[7]; [18],3 (18) No. Patients (%)
same,"Dizziness, Grade 2",[7]; [18],1 (6) No. Patients (%)
same,"Dizziness, Grade 3",[7]; [18],2 (12) No. Patients (%)
same,"Edema (limbs), All Grades (Gr 1–3)",[7]; [18],3 (18) No. Patients (%)
same,"Edema (limbs), Grade 1",[7]; [18],2 (12) No. Patients (%)
same,"Edema (limbs), Grade 2",[7]; [18],1 (6) No. Patients (%)
same,"Edema (limbs), Grade 3",[7]; [18],0 (0) No. Patients (%)
same,"Fall, All Grades (Gr 1–3)",[7]; [18],3 (18) No. Patients (%)
same,"Fall, Grade 1",[7]; [18],1 (6) No. Patients (%)
same,"Fall, Grade 2",[7]; [18],1 (6) No. Patients (%)
same,"Fall, Grade 3",[7]; [18],1 (6) No. Patients (%)
same,"Fatigue, All Grades (Gr 1–3)",[7]; [18],11 (65) No. Patients (%)
same,"Fatigue, Grade 1",[7]; [18],3 (18) No. Patients (%)
same,"Fatigue, Grade 2",[7]; [18],8 (47) No. Patients (%)
same,"Fatigue, Grade 3",[7]; [18],0 (0) No. Patients (%)
same,"Gait Disturbance, All Grades (Gr 1–3)",[7]; [18],3 (18) No. Patients (%)
same,"Gait Disturbance, Grade 1",[7]; [18],3 (18) No. Patients (%)
same,"Gait Disturbance, Grade 2",[7]; [18],0 (0) No. Patients (%)
same,"Gait Disturbance, Grade 3",[7]; [18],0 (0) No. Patients (%)
same,"Hypotension, All Grades (Gr 1–3)",[7]; [18],4 (24) No. Patients (%)
same,"Hypotension, Grade 1",[7]; [18],1 (6) No. Patients (%)
same,"Hypotension, Grade 2",[7]; [18],2 (12) No. Patients (%)
same,"Hypotension, Grade 3",[7]; [18],1 (6) No. Patients (%)
same,"Malaise, All Grades (Gr 1–3)",[7]; [18],3 (18) No. Patients (%)
same,"Malaise, Grade 1",[7]; [18],0 (0) No. Patients (%)
same,"Malaise, Grade 2",[7]; [18],3 (18) No. Patients (%)
same,"Malaise, Grade 3",[7]; [18],0 (0) No. Patients (%)
same,"Nausea, All Grades (Gr 1–3)",[7]; [18],9 (53) No. Patients (%)
same,"Nausea, Grade 1",[7]; [18],7 (41) No. Patients (%)
same,"Nausea, Grade 2",[7]; [18],0 (0) No. Patients (%)
same,"Nausea, Grade 3",[7]; [18],2 (12) No. Patients (%)
same,"Presyncope, All Grades (Gr 1–3)",[7]; [18],3 (18) No. Patients (%)
same,"Presyncope, Grade 1",[7]; [18],0 (0) No. Patients (%)
same,"Presyncope, Grade 2",[7]; [18],3 (18) No. Patients (%)
same,"Presyncope, Grade 3",[7]; [18],0 (0) No. Patients (%)
same,"Tremor, All Grades (Gr 1–3)",[7]; [18],10 (59) No. Patients (%)
same,"Tremor, Grade 1",[7]; [18],9 (53) No. Patients (%)
same,"Tremor, Grade 2",[7]; [18],1 (6) No. Patients (%)
same,"Tremor, Grade 3",[7]; [18],0 (0) No. Patients (%)
same,"Vomiting, All Grades (Gr 1–3)",[7]; [18],3 (18) No. Patients (%)
same,"Vomiting, Grade 1",[7]; [18],3 (18) No. Patients (%)
same,"Vomiting, Grade 2",[7]; [18],0 (0) No. Patients (%)
same,"Vomiting, Grade 3",[7]; [18],0 (0) No. Patients (%)
same,Grade 4 adverse events related to study treatment,[7]; in vivo,No Grade 4 adverse events related to the study treatment were reported
same,number of Grade 3 adverse events,[7]; in vivo,nine
same,Concentration impairment Grade 2 or higher,[7]; of 17 patients,5 patients
same,patients with CNS toxicities that contributed to treatment discontinuation,[7]; of 17 patients,nine
same,diarrhea,[7]; patients receiving 750 mg once daily,not reported
same,tolerability,"[7]; twice daily 450 mg or once daily 600/750 mg, without oral steroids",not generally well tolerated
same,efficacy in in vivo models,[8],effective
"CC(=O)O[C@H]1CC[C@@]2(C)C(=CC[C@@H]3[C@@H]2CC[C@]2(C)C(c4cccnc4)=CC[C@@H]32)C1 [AA, abiraterone acetate]",PSA response rate,[9]; ref 39,3%
same,PSA response rate,[9]; ref 40,8%
